Assay outcomes deposited in PubChem BioAssay by several laboratories.
GRK2 aptamer HTS – compounds blocking aptamer binding on GRK2 – biochemical, human GRK2, bead flow cytometry, HTS, primary screen. AID 488847, 2010. FAM-aptamer displacement from GRK2. inhibition of aptamer binding, % at 10 µM. Beta-adrenergic receptor kinase 1 (Homo sapiens), P25098. actives 0.59% (n = 330,000);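 active means inhibition of aptamer binding above 40%, roughly 3 SD of noise, on plates passing a quality check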;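 further: median bead fluorescence of bound FAM aptamer so fluorescent compounds give negative values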
SUMO1 PPI mod – modulators of SUMO1 protein-protein interactions, primary screen, biochemical, uHTS; AID 602429, 2012; actives 0.33% (n = 360,000); SUMO1 binding to a labelled peptide, TR-FRET, 1 h; inhibition, % at 20 µM; Small ubiquitin-related modifier 1 (Homo sapiens), P63165; in the data active means inhibition above about 37%
Scp1 inh – Scp-1 phosphatase inhibitors, primary screen, biochemical, colorimetric, uHTS | inhibition, % at 20 µM | actives 0.88% (n = 340,000) | AID 493091, 2011 | Carboxy-terminal domain RNA polymerase II polypeptide A small phosphatase 1 (Homo … | Recombinant Scp1, phosphopeptide, malachite green phosphate absorbance;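 active means inhibition above about 50% at 20 µM, limit read from the data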
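System: truncated SCP-1 phosphatase (76-261aa); medium: Tris acetate buffer pH 5.5 with MgCl2 and Tween-20; incubation: 45 min room-temperature reaction, 5 min colour, 30 min stabiliser; compound: single 20 µM dose, 1% DMSO; reagent: Phosphorylated 17-residue peptide substrate; read-out: % inhibition at 20 µM; technique: colorimetric free-phosphate detection, absorbance 630 nm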
STEP inh – STEP phosphatase inhibitors, primary screen, biochemical, fluorescence intensity, uHTS; recombinant STEP, OMFP fluorogenic substrate; inhibition, % at 20 µM; actives 0.25% (n = 360,000);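 active means inhibition at 20 µM, scaled per plate between control wells, above about 37%, limit read from the data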
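System: STEP phosphatase, cell-free reaction; Buffer or medium: Bis-Tris pH 6.0 buffer with DTT, detergent; Incubation: 20 min at room temperature, dark; Measured by: fluorescence, 480/540 nm.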
LMPTP block – LMPTP phosphatase inhibitors, primary screen, biochemical, fluorescence intensity, uHTS; Low molecular weight phosphotyrosine protein phosphatase (Homo sapiens), P24666; recombinant LMPTP-A, OMFP fluorogenic substrate; inhibition, % at 20 µM; actives 0.22% (n = 360,000); AID 651560, 2012;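 active means compounds that cut the enzyme signal by at least half of the control window in the single-dose screen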
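Material: LMPTP-A; amount: 0.625 nM enzyme; doses: single 20 µM dose; times: reaction 50 min, room temperature, dark; technique: fluorescence intensity of OMFP turnover product; benchmarks: no-enzyme and uninhibited controls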
DNMT1 block – human DNMT1 methyltransferase inhibitors, primary screen, biochemical, molecular beacon, fluorescence, HinP1I cleavage, uHTS; DNA (cytosine-5)-methyltransferase 1 (Homo sapiens), P26358; inhibition (reported as % activation of signal), % at 10 µM; actives 0.83% (n = 360,000); AID 588458, 2011; in the data active means inhibition above about 50%
Each line names hits and unclear results; the compound was inactive in the other large screens. In the library only some 2.2% were active in any assay of this set; here they are far more common.

CC1(C(=O)NS(=O)(=O)C2CC2)CCCN(C(=O)c2cccc(OC(F)(F)F)c2)C1 (stereo unspecified)	none (no result: GRK2 aptamer HTS, Scp1 inh)
Cn1c2ccccc2c2cc(/C=N/NC(=O)c3cc(O)cc(O)c3)ccc21	none
CCCCn1nc(NC(=O)COC)c2cc3ccc(C)cc3nc21	Scp1 inh 52
COc1ccc2cc(C(=O)Nc3ccccc3)sc(=O)c2c1OC	none
CC(=O)N1CCN(c2ccc(NC(=O)C(c3ccccc3)c3ccccc3)cc2)CC1	none
COc1ccc(CCn2c(=N)c(C(=O)NCc3ccco3)cc3c(=O)n4ccccc4nc32)cc1	LMPTP block 59.9
COc1ccc(NC(=O)c2c[nH]c(=O)n(-c3ccc(C)c(C)c3)c2=O)c(OC)c1	SUMO1 PPI mod 43 (no result: GRK2 aptamer HTS)
CN(C)CCCN1C(=O)c2cccc3c([N+](=O)[O-])ccc(c23)C1=O	DNMT1 block 68.6
CC(=O)c1ccc2c(c1)N(Cc1ccccc1)C(=O)C(C)S2 (stereo unspecified)	none (no result: GRK2 aptamer HTS, Scp1 inh)
CC(=O)NC(c1ccccc1)c1nc(-c2cc3ccccc3o2)cs1 (stereo unspecified)	none (no result: GRK2 aptamer HTS, Scp1 inh)
Cc1cc(N2CCN(c3ccc([N+](=O)[O-])c4cccnc34)CC2)c2ccccc2n1	LMPTP block 97
Nc1ncnc2oc(-c3ccco3)c(-c3ccco3)c12	Scp1 inh 66, LMPTP block 61, DNMT1 block 93
COc1ccc(NC(=O)CSc2nnc(Cc3ccccc3)c(=O)n2N)c(OC)c1	none
COc1ccc(OCCNC(=O)c2ccc3nc(C)c(N(C)Cc4ccc(NC(C)=O)cc4)n3c2)cc1	none (no result: GRK2 aptamer HTS, Scp1 inh)
O=C(CNS(=O)(=O)c1ccc2ccccc2c1)OCc1csc(-c2ccccc2)n1	GRK2 aptamer HTS 100.0
Nc1ccc(Cn2ccc3c4c(N)nc(N)nc4ccc32)cc1	LMPTP block 64 (no result: GRK2 aptamer HTS)
Cc1cc(OCC(=O)OCC(=O)Nc2cc(S(=O)(=O)N3CCOCC3)ccc2Cl)ccc1Cl	none
COc1ccc(-c2csc(/C(C#N)=C\c3ccc(O)c([N+](=O)[O-])c3)n2)cc1OC	SUMO1 PPI mod 38
CCOC(=O)Cc1csc(-n2sc3ccccc3c2=O)n1	Scp1 inh 73.9
CN(C)S(=O)(=O)c1cccc(C(=O)OCC(=O)c2ccc3c(c2)NC(=O)CO3)c1	none
COc1ccccc1N1CCN(C(c2cc3cc(C)ccc3[nH]c2=O)c2nnnn2C2CCCC2)CC1 (stereo unspecified)	SUMO1 PPI mod 44.6
Cc1ccc(-c2nc3ncccc3o2)cc1NC(=O)COc1ccccc1	none
O=C(CSc1nc2nn(-c3ccccc3)c(=O)c-2c2n1CCCCC2)c1ccc(O)c(O)c1	LMPTP block 68
COc1ccc(S(=O)(=O)NCc2csc(-c3cccnc3)n2)cc1	SUMO1 PPI mod 43
CCCCn1c(NC(=O)c2ccccc2)c(C#N)c2nc3ccccc3nc21	SUMO1 PPI mod 42.2, DNMT1 block 76.3 (no result: GRK2 aptamer HTS)
C=CCC[C@@H](Cc1ccc(F)cc1)C(=O)OC[C@H](C)NC(=O)[C@@H](CC=C)CC(=O)N[C@@H](CO)Cc1ccccc1	GRK2 aptamer HTS 83
Nc1cc2c3c(cccc3c1)C(=O)N(CCN1CCCC1)C2=O	DNMT1 block 51
O=c1c2cc(F)ccc2sn1-c1ccccc1	Scp1 inh 92
COc1ccccc1-c1cnc2c(c1)C(=O)N([C@@H](C)CO)C[C@@H](C)[C@H](CN(C)C(=O)c1cccnc1)O2	none (no result: GRK2 aptamer HTS, Scp1 inh)
O=S(=O)(NCc1csc(-c2cccnc2)n1)c1ccc(Br)cc1	none
CCN1C(=O)/C(=C\c2ccc(-c3ccc([N+](=O)[O-])cc3OC)o2)SC1=Nc1cccc(C(=O)O)c1	SUMO1 PPI mod 54 (no result: GRK2 aptamer HTS)
CCN(CC)C(=O)c1ncn(C)c1C(=O)N(CC)CC	Scp1 inh 92.4
CCCCC1Cc2[nH]c(=S)[nH]c(=O)c2C(c2cccc3ccccc23)O1 (stereo unspecified)	none (no result: GRK2 aptamer HTS, Scp1 inh, STEP inh, DNMT1 block)
